Source: ChEMBL document CHEMBL1124270, “Quinolone antibacterial agents. Synthesis and structure-activity relationships of 8-substituted quinoline-3-carboxylic acids and 1,8-naphthyridine-3-carboxylic acids” (1988)
≈ marks a conversion by molar mass, not a printed value.

What was measured:
Assay type in all cases: functional
Providencia rettgeri = assay: Minimum inhibitory concentration against Providencia rettgeri H1771 in vitro.
Streptococcus pneumoniae [1] = assay: In vivo potency against Streptococcus pneumoniae using mouse protection assay following p.o. administration.; conditions: po, read-out: PD50
Mus musculus [2] = assay: In vivo potency against Escherichia coli vogel using mouse protection assay when given subcutaneously; conditions: sc, read-out: PD50
Escherichia coli [3] = assay: Minimum concentration needed to produce linear DNA at an intensity relative to oxolinic at 10 ug/mL in Escherichia coli H560 in vitro.
Outline: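 DNA gyrase cleavage test, run as previously described: end point is the lowest drug level (µg/mL) that yields linear DNA at a band intensity matching oxolinic acid at 10 µg/mL. Values come from duplicate or triplicate experiments and are stated as accurate to ±50%.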

Staphylococcus aureus [4] = assay: Minimum inhibitory concentration against Staphylococcus aureus H228 in vitro.
Enterococcus faecalis = assay: Minimum inhibitory concentration against Streptococcus faecalis MGH-2 in vitro.
Mus musculus [5] = assay: In vivo potency against Escherichia coli vogel using mouse protection assay when given perorally; conditions: po, read-out: PD50
Klebsiella pneumoniae = assay: Minimum inhibitory concentration against Klebsiella pneumoniae MGH-2 in vitro.
Escherichia coli [6] = assay: Minimum inhibitory concentration against Escherichia coli vogel in vitro.
Streptococcus pneumoniae [7] = assay: Minimum inhibitory concentration against Streptococcus pneumoniae SV-1 in vitro.
Streptococcus pyogenes = assay: Minimum inhibitory concentration against Streptococcus pyogenes C203 in vitro.
Enterobacter cloacae = assay: Minimum inhibitory concentration against Enterobacter cloacae HA 2646 in vitro.
Staphylococcus aureus [8] = assay: In vivo potency against Staphylococcus aureus using mouse protection assay following p.o. administration.; conditions: po, read-out: PD50
Staphylococcus aureus [9] = assay: Minimum inhibitory concentration against Staphylococcus aureus UC-76 in vitro.
Staphylococcus aureus [10] = assay: In vivo potency against Staphylococcus aureus using mouse protection assay following s.c. administration.; conditions: sc, read-out: PD50
Streptococcus pneumoniae [11] = assay: In vivo potency against Streptococcus pneumoniae using mouse protection assay following s.c. administration.; conditions: sc, read-out: PD50
Pseudomonas aeruginosa = assay: Minimum inhibitory concentration against Pseudomonas aeruginosa UI-18 in vitro.
Escherichia coli [12] = assay: Minimum inhibitory concentration against Escherichia coli H560 in vitro.
Mus musculus [13] = assay: In vivo potency against Streptococcus pneumoniae using mouse protection assay when given orally; conditions: po, read-out: PD50
Mus musculus [14] = assay: In vivo potency against Staphylococcus aureus using mouse protection assay when given orally; conditions: po, read-out: PD50

Row | SMILES | MIC (Providencia rettgeri) [µg/mL] | ED50 (Streptococcus pneumoniae [1]) [mg/kg] | ED50 (Mus musculus [2]) [mg/kg] | DNA cleavage conc (gyrase) (Escherichia coli [3]) [µg/mL] | MIC (Staphylococcus aureus [4]) [µg/mL] | MIC (Enterococcus faecalis) [µg/mL] | ED50 (Mus musculus [5]) [mg/kg] | MIC (Klebsiella pneumoniae) [µg/mL] | MIC (Escherichia coli [6]) [µg/mL] | MIC (Streptococcus pneumoniae [7]) [µg/mL] | MIC (Streptococcus pyogenes) [µg/mL] | MIC (Enterobacter cloacae) [µg/mL] | ED50 (Staphylococcus aureus [8]) [mg/kg] | MIC (Staphylococcus aureus [9]) [µg/mL] | ED50 (Staphylococcus aureus [10]) [mg/kg] | ED50 (Streptococcus pneumoniae [11]) [mg/kg] | MIC (Pseudomonas aeruginosa) [µg/mL] | MIC (Escherichia coli [12]) [µg/mL] | ED50 (Mus musculus [13]) [mg/kg] | ED50 (Mus musculus [14]) [mg/kg]
1 | CCNCC1CCN(c2nc3c(cc2F)c(=O)c(C(=O)O)cn3C2CC2)C1 (stereo not drawn) | 0.8 (≈ 2.14 µM) | 16 | 1 | 0.75 | 0.1 (≈ 0.267 µM) | 0.1 (≈ 0.267 µM) | 7 | 0.1 (≈ 0.267 µM) | 0.1 (≈ 0.267 µM) | 0.1 (≈ 0.267 µM) | 0.1 (≈ 0.267 µM) | 0.2 (≈ 0.534 µM) | 62 | 0.05 (≈ 0.134 µM) | 15 | 6 | 0.8 (≈ 2.14 µM) | 0.05 (≈ 0.134 µM) | – | –
2 | NCC1CCN(c2nc3c(cc2F)c(=O)c(C(=O)O)cn3C2CC2)C1 (stereo not drawn) | 0.4 (≈ 1.15 µM) | – | – | 0.5 | 0.2 (≈ 0.577 µM) | 0.025 (≈ 0.0722 µM) | 17 | 0.1 (≈ 0.289 µM) | 0.1 (≈ 0.289 µM) | 0.1 (≈ 0.289 µM) | 0.025 (≈ 0.0722 µM) | 0.1 (≈ 0.289 µM) | – | 0.006 (≈ 0.0173 µM) | – | – | 0.2 (≈ 0.577 µM) | 0.025 (≈ 0.0722 µM) | 100 | 55
3 | CN(C)CC1CCN(c2cc3c(cc2F)c(=O)c(C(=O)O)cn3C2CC2)C1 (stereo not drawn) | 0.4 (≈ 1.07 µM) | 18 | 2 | 0.75 | 0.1 (≈ 0.268 µM) | 0.2 (≈ 0.536 µM) | 4 | 0.2 (≈ 0.536 µM) | 0.1 (≈ 0.268 µM) | 0.1 (≈ 0.268 µM) | 0.2 (≈ 0.536 µM) | 0.1 (≈ 0.268 µM) | 47 | 0.1 (≈ 0.268 µM) | 26 | 9 | 1.6 (≈ 4.28 µM) | 0.1 (≈ 0.268 µM) | – | –
4 | O=C(O)c1cn(C2CC2)c2c(F)c(N3CCNCC3)c(F)cc2c1=O | 0.1 (≈ 0.286 µM) | 59 | 0.3 | 0.5 | 0.4 (≈ 1.15 µM) | 0.4 (≈ 1.15 µM) | 0.5 | 0.1 (≈ 0.286 µM) | 0.1 (≈ 0.286 µM) | 0.8 (≈ 2.29 µM) | 0.8 (≈ 2.29 µM) | 0.05 (≈ 0.143 µM) | 7 | 0.1 (≈ 0.286 µM) | 3 | 29 | 0.2 (≈ 0.573 µM) | 0.025 (≈ 0.0716 µM) | – | –
5 | CN(C)CC1CCN(c2c(F)cc3c(=O)c(C(=O)O)cn(C4CC4)c3c2F)C1 (stereo not drawn) | 0.8 (≈ 2.04 µM) | 5 | 1 | 0.1 | 0.025 (≈ 0.0639 µM) | 0.025 (≈ 0.0639 µM) | 2 | 0.2 (≈ 0.511 µM) | 0.2 (≈ 0.511 µM) | 0.05 (≈ 0.128 µM) | 0.05 (≈ 0.128 µM) | 0.2 (≈ 0.511 µM) | 45 | 0.025 (≈ 0.0639 µM) | 20 | 5 | 0.8 (≈ 2.04 µM) | 0.025 (≈ 0.0639 µM) | – | –
6 | CC(C)NCC1CCN(c2c(F)cc3c(=O)c(C(=O)O)cn(C4CC4)c3c2F)C1 (stereo not drawn) | 0.4 (≈ 0.987 µM) | 7 | 1 | 2.8 | 0.05 (≈ 0.123 µM) | 0.025 (≈ 0.0617 µM) | 6 | 0.2 (≈ 0.493 µM) | 0.1 (≈ 0.247 µM) | 0.05 (≈ 0.123 µM) | 0.05 (≈ 0.123 µM) | 0.2 (≈ 0.493 µM) | 42 | 0.013 (≈ 0.0321 µM) | 12 | 2 | 1.6 (≈ 3.95 µM) | 0.05 (≈ 0.123 µM) | – | –
7 | CN(C)CC1CCN(c2c(F)cc3c(=O)c(C(=O)O)cn(C4CC4)c3c2Cl)C1 (stereo not drawn) | 0.4 (≈ 0.981 µM) | 2 | 2 | 1 | 0.013 (≈ 0.0319 µM) | 0.05 (≈ 0.123 µM) | 4 | 0.1 (≈ 0.245 µM) | 0.1 (≈ 0.245 µM) | 0.006 (≈ 0.0147 µM) | 0.025 (≈ 0.0613 µM) | 0.2 (≈ 0.49 µM) | 61 | 0.006 (≈ 0.0147 µM) | 38 | 2 | 0.8 (≈ 1.96 µM) | 0.025 (≈ 0.0613 µM) | – | –
